# According to ChEMBL document CHEMBL1127294, “Development of a model for the delta opioid receptor pharmacophore. 1. Conformationally restricted Tyr1 replacements in the cyclic delta receptor selective tetrapeptide Tyr-c[D-Cys-Phe-D-Pen]OH (JOM-13)” (J Med Chem, 1994):
# Peptide text beside a SMILES is read from it.
# How the values were obtained:
# [1] = biological target: T1, Mu-type opioid receptor (Cavia porcellus, UniProt P97266); assay: Displacement of [3H]DAMGO from mu opioid receptor of guinea pig brain membrane
# [2] = biological target: T1, Mu-type opioid receptor; assay: Inhibitory concentration of compound against mu opioid receptor in guinea pig ileum assay; assay type: tissue-based
# In short: (§1)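 Electrically stimulated tissue in Krebs bicarbonate, 37 °C, 95% O2/5% CO2, 0.1 Hz, supramaximal voltage. MVD used male ICR mouse vas deferens, Mg-free buffer, 0.5 g tension, 2.0 ms pulses. GPI used male Hartley guinea pig ileum myenteric plexus strips, 1 g tension, 0.4 ms pulses. Cumulative agonist doses, 3 min each. IC50 from Hill fit to mean inhibition data, 2–4 tissues.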
# [3] = biological target: Delta-type opioid receptor (Mus musculus, UniProt P32300); assay: Inhibitory concentration against delta opioid receptor in mouse vas deferens assay; assay type: tissue-based; in short: as §1
# [4] = biological target: Opioid receptors; mu & delta (UniProt P41143+P35372); assay: Ratio of IC50 against mu opioid to IC50 against delta opioid receptor; in short: as §1
# Sequence of Opioid receptors; mu & delta (P35372 whole entry, looked up): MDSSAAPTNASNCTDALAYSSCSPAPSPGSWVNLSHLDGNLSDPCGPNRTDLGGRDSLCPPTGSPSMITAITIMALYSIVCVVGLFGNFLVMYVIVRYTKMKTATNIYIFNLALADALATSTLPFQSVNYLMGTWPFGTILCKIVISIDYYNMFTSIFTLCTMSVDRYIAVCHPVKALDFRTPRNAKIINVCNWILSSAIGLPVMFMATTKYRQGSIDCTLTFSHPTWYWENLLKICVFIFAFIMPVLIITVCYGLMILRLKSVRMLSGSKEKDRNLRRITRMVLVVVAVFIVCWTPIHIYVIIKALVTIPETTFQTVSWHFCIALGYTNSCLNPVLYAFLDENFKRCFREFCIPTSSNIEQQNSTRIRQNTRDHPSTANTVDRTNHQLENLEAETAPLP
# Sequence of Opioid receptors; mu & delta (P41143 whole entry, looked up): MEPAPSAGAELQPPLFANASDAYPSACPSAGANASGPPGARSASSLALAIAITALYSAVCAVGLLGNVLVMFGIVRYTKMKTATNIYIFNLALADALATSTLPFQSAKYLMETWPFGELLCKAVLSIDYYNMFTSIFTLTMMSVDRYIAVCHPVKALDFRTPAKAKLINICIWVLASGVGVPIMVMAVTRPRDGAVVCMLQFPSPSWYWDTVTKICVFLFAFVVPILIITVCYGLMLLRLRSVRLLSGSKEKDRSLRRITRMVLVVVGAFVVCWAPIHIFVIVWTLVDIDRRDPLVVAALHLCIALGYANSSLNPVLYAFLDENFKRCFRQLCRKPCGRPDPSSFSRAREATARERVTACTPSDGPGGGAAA
# Sequence of Delta-type opioid receptor (P32300 whole entry): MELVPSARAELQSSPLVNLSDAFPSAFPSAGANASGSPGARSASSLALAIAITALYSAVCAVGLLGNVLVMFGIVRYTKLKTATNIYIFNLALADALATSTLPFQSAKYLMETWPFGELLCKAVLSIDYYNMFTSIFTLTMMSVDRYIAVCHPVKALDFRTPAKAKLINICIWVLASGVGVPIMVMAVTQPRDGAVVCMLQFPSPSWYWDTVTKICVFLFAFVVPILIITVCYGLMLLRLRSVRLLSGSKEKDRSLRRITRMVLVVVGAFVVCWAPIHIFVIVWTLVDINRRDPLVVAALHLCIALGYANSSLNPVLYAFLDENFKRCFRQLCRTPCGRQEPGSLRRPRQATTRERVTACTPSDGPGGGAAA
# T1 sequence (P97266 whole entry): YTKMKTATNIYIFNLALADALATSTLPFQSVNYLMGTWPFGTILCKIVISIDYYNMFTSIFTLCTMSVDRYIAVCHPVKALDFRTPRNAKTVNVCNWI
smiles,measurement,setting,value
CC1(C)SSC[C@H](NC(=O)[C@H]2NCC[C@H]2c2ccc(O)cc2)C(=O)N[C@@H](Cc2ccccc2)C(=O)N[C@@H]1C(=O)O,Ki,[1],0.72 µM
same,IC50,[2],12 µM
same,IC50,[3],0.075 µM
same,Ratio,[4],160
"CC1(C)SSC[C@H](NC(=O)C2(N)CCc3cc(O)ccc3C2)C(=O)N[C@@H](Cc2ccccc2)C(=O)N[C@@H]1C(=O)O (single isomer, unassigned)",Ki,[1],0.31 µM
same,IC50,[2],4.3 µM
same,IC50,[3],0.34 µM
same,Ratio,[4],13
CC1(C)SSC[C@H](NC(=O)[C@H]2NCC[C@@H]2c2ccc(O)cc2)C(=O)N[C@@H](Cc2ccccc2)C(=O)N[C@@H]1C(=O)O,Ki,[1],0.11 µM
same,IC50,[2],0.77 µM
same,IC50,[3],0.0016 µM
same,Ratio,[4],480
CC1(C)SSC[C@H](NC(=O)[C@@]2(N)Cc3ccc(O)cc3C2)C(=O)N[C@@H](Cc2ccccc2)C(=O)N[C@@H]1C(=O)O,Ki,[1],0.84 µM
same,IC50,[2],> 10 µM
same,IC50,[3],0.34 µM
same,Ratio,[4],> 29
"CC1(C)SSC[C@H](NC(=O)C2(N)Cc3ccc(O)cc3C2)C(=O)N[C@@H](Cc2ccccc2)C(=O)N[C@@H]1C(=O)O (single isomer, unassigned)",Ki,[1],> 10 µM
"CC1(C)SSC[C@H](NC(=O)C2NCC[C@@H]2c2ccc(O)cc2)C(=O)N[C@@H](Cc2ccccc2)C(=O)N[C@@H]1C(=O)O (single isomer, unassigned)",Ki,[1],10 µM
"CC1(C)SSC[C@H](NC(=O)C2NCC[C@H]2c2ccc(O)cc2)C(=O)N[C@@H](Cc2ccccc2)C(=O)N[C@@H]1C(=O)O (single isomer, unassigned)",Ki,[1],4.44 µM
CC1(C)SSC[C@H](NC(=O)[C@@H](N)Cc2ccc(O)cc2)C(=O)N[C@@H](Cc2ccccc2)C(=O)N[C@@H]1C(=O)O,IC50,[3],0.0042 µM
"CC1(C)SSC[C@H](NC(=O)[C@@](C)(N)Cc2ccc(O)cc2)C(=O)N[C@@H](Cc2ccccc2)C(=O)N[C@@H]1C(=O)O (HELM PEPTIDE1{[C[C@](N)(Cc1ccc(O)cc1)C(=O)[*:2]].C.F.[Pen]}$PEPTIDE1,PEPTIDE1,2:R3-4:R3$$$V2.0)",Ki,[1],> 10 µM
"CC1(C)SSC[C@H](NC(=O)[C@@H]2Cc3ccc(O)cc3CN2)C(=O)N[C@@H](Cc2ccccc2)C(=O)N[C@@H]1C(=O)O (HELM PEPTIDE1{[O=C([C@@H]1Cc2ccc(O)cc2CN1)[*:2]].C.F.[Pen]}$PEPTIDE1,PEPTIDE1,2:R3-4:R3$$$V2.0)",Ki,[1],> 10 µM
CC1(C)SSC[C@H](NC(=O)[C@]2(N)CCc3cc(O)ccc3C2)C(=O)N[C@@H](Cc2ccccc2)C(=O)N[C@@H]1C(=O)O,Ki,[1],0.23 µM
same,IC50,[2],1.8 µM
same,IC50,[3],0.11 µM
same,Ratio,[4],16
